Among the data in ChEMBL document CHEMBL2046381, “Defining the mechanism of action and enzymatic selectivity of psammaplin A against its epigenetic targets” (J Med Chem, 2012) are IC50, GI50 and RatioGI50 values, retold here.

The target in series [1] is T1, Protein deacetylase HDAC6 (Homo sapiens, UniProt Q9UBN7).
T1 sequence (Q9UBN7 whole entry): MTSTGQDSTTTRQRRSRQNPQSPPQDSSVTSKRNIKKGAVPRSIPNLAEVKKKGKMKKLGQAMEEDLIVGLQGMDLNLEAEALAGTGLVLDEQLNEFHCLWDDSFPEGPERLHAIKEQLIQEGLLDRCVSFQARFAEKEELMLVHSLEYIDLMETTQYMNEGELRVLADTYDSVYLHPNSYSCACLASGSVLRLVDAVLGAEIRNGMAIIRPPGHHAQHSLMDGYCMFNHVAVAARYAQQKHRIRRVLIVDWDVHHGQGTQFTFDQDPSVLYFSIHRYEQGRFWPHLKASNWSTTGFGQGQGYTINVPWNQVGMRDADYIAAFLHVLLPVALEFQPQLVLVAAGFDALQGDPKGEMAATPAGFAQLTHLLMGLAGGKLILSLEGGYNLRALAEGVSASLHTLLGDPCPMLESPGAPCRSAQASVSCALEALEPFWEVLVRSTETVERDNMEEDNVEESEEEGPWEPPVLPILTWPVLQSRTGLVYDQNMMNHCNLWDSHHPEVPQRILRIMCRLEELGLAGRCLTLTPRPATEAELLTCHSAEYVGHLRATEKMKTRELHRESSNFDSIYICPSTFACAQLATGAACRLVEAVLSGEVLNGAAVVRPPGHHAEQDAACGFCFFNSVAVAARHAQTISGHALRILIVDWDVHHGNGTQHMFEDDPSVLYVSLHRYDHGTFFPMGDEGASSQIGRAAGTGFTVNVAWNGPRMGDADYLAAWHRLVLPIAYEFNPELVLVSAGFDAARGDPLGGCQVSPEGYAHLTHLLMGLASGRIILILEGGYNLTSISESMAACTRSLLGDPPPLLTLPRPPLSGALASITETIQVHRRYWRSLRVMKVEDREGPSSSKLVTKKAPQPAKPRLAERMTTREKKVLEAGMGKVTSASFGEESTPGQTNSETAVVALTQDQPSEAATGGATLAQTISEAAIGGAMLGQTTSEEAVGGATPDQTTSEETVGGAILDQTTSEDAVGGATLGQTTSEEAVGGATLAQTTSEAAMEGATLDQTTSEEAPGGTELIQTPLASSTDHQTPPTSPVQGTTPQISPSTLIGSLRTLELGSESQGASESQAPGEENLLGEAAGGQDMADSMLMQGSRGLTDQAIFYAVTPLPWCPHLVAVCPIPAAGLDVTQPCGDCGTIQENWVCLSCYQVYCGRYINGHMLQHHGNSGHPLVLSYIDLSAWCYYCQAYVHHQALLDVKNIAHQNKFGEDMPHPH
Briefly: Inhibition of human recombinant HDAC6 using Boc-lys(Ac)-AMC as substrate preincubated for 20 mins with substrate measured after 60 mins by fluorescence analysis.

Series [2] is described as follows: Growth inhibition of human WI38 cells after 96 hrs by sulphorhodamine B assay. The series is classed as cell-based. Particulars: WI-38 cells. In a few lines: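 SRB growth assay; MCF7 and WI38 seeded 4000 cells/well, A549 2000 cells/well, attached overnight, then exposed to freshly made drug solutions (0.1 to 50 μM) for 96 h. Fixed with cold 10% TCA, stained with 0.4% SRB; absorbance at 540 nm as percent of untreated control, IC50 from mean absorbance.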
(In general: Sulforhodamine B stains cellular protein and so reports cell mass.)

Another series relates to MCF7. Description: Selectivity index, ratio of GI50 for human WI38 cells to GI50 for human MCF7 cells. The series is classed as functional.

Broadly, the IC50 is the point on the concentration scale where inhibition reaches its midpoint. As usually defined, the GI50 is the concentration that inhibits growth by half. Regarding `N/N=C(\Cc1ccc(O)c(Br)c1)C(=O)NCCS`, in series [1], the concentration for half-maximal inhibition (IC50) stood at 1 µM. The molecule further displayed a GI50 at 96 h in series [2] of 37.2 µM. Besides, the RatioGI50 in the series on MCF7 amounted to 10.
